Test [1] can be described thus: Inhibition of almond beta-glucosidase by spectrophotometry. Also on record: species or system Prunus dulcis. The gist of the method:
(§1)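 Commercial enzyme assayed with the matching p-nitrophenyl glycoside (2 mM) in a 1 mL reaction, at pH 5.0 for the C. saccharolyticum and almond beta-glucosidases, pH 6.8 for bovine liver beta-galactosidase and pH 6.8 for yeast alpha-glucosidase. The reaction was stopped with 2 mL of 400 mM Na2CO3 and released p-nitrophenol was read at 400 nm. IC50 was determined.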

Test [2] has as its target Alpha-galactosidase (Coffea arabica) (UniProt Q42656). Description: Inhibition of coffee bean alpha-galactosidase at 1000 uM by spectrophotometry. The gist of the method:
(§2)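 Commercial enzymes (P. decumbens alpha-L-rhamnosidase at pH 4.5, bovine epididymis alpha-L-fucosidase at pH 5.5, coffee bean alpha-galactosidase at pH 6.5) were incubated with 2 mM p-nitrophenyl glycoside in a 1 mL reaction. The reaction was stopped with 2 mL of 400 mM Na2CO3 and p-nitrophenol was read at 400 nm.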

Test [3] is filed under the species Rattus norvegicus. Description: Inhibition of rat epididymis alpha-mannosidase at 1000 uM by spectrophotometry. A digest of the protocol: (§3)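 Enzyme source was rat epididymal fluid purified from epididymis, assayed at pH 5.2 with 2 mM of the relevant p-nitrophenyl glycoside in a 1 mL reaction. The reaction was stopped with 2 mL of 400 mM Na2CO3 and p-nitrophenol was measured at 400 nm.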

The test system of test [4] is Penicillium decumbens. The test can be described thus: Inhibition of Penicillium decumbens alpha-L-rhamnosidase at 1000 uM by spectrophotometry. A digest of the protocol:
as §2

Test [5] can be described thus: Inhibition of rice alpha-glucosidase by spectrophotometry. Also on record: species or system Oryza sativa.
A short description of test [6]: Inhibition of yeast alpha-glucosidase by spectrophotometry. Also on record: species or system Saccharomyces cerevisiae. The gist of the method:
as §1

Test [7] can be described thus: Inhibition of Caldocellum saccharolyticum beta-glucosidase by spectrophotometry. Also on record: species or system Caldicellulosiruptor saccharolyticus. A digest of the protocol: as §1
The target of test [8] is T1, Beta-galactosidase (Bos taurus, UniProt Q58D55).
T1 sequence (Q58D55 whole entry): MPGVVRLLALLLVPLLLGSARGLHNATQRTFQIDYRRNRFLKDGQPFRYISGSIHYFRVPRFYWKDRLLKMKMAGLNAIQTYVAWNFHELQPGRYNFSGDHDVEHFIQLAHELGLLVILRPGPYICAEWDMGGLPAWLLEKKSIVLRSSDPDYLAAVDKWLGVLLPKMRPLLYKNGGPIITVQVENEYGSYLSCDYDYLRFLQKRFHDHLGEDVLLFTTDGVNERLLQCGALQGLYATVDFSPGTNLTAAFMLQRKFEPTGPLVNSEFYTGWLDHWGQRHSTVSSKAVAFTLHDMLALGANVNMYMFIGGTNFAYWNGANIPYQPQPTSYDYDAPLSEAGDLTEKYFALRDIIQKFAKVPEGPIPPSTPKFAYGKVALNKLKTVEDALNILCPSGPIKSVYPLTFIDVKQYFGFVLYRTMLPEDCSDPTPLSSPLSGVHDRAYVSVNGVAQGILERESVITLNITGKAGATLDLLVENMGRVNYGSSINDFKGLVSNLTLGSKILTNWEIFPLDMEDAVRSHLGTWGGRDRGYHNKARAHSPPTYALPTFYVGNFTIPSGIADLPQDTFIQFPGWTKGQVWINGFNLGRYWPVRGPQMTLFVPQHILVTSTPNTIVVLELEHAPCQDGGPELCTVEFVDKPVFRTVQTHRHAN
The test can be described thus: Inhibition of bovine liver beta-galactosidase by spectrophotometry. The gist of the method: as §1

Test [9] is filed under the species Rattus norvegicus. The test can be described thus: Inhibition of rat epididymis beta-galactosidase at 1000 uM by spectrophotometry. A digest of the protocol:
as §3

Test [10] concerns the target T2, Beta-mannosidase (Rattus norvegicus, UniProt Q4FZV0).
T2 sequence (Q4FZV0 whole entry): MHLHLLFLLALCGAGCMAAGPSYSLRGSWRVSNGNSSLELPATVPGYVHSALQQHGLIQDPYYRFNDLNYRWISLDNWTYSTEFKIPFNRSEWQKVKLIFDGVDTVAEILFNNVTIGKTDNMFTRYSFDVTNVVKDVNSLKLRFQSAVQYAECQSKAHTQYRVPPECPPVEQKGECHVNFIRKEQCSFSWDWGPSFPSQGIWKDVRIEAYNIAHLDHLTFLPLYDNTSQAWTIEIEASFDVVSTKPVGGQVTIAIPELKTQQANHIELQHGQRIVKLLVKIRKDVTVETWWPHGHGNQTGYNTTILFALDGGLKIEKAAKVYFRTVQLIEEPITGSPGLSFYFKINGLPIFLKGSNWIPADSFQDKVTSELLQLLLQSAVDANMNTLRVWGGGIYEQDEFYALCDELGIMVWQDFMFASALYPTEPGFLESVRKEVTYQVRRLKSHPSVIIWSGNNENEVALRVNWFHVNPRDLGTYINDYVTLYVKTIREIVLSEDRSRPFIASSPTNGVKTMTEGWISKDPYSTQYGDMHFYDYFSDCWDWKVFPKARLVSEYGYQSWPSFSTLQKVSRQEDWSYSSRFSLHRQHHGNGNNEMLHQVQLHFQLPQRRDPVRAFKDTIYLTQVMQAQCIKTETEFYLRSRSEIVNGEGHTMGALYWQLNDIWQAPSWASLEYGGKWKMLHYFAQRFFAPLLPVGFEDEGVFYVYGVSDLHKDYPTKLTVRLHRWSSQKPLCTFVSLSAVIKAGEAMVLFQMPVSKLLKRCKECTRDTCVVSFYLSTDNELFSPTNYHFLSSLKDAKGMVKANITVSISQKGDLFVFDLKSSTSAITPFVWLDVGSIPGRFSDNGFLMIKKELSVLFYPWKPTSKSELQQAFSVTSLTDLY
Description: Inhibition of rat epididymis beta-mannosidase by spectrophotometry. The gist of the method:
as §3

Test [11] concerns the target T3, Tissue alpha-L-fucosidase (Bos taurus) (UniProt Q2KIM0).
T3 sequence (whole entry): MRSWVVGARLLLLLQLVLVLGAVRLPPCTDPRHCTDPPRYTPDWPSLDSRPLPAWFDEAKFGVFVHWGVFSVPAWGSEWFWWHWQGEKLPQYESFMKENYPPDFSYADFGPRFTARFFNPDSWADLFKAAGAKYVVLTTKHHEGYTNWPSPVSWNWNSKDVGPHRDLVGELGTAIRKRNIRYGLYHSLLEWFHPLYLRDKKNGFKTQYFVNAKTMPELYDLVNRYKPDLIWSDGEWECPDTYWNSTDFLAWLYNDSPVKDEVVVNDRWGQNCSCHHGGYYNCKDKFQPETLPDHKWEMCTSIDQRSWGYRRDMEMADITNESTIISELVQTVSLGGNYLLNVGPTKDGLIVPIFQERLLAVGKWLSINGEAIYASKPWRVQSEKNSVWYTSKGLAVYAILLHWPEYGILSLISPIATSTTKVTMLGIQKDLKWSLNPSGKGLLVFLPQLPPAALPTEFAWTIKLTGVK
The test can be described thus: Inhibition of bovine epididymis alpha-L-fucosidase at 1000 uM by spectrophotometry. A digest of the protocol:
as §2

Test [12] concerns the target T4, Lysosomal acid glucosylceramidase (Homo sapiens) (UniProt P04062).
T4 sequence (whole entry): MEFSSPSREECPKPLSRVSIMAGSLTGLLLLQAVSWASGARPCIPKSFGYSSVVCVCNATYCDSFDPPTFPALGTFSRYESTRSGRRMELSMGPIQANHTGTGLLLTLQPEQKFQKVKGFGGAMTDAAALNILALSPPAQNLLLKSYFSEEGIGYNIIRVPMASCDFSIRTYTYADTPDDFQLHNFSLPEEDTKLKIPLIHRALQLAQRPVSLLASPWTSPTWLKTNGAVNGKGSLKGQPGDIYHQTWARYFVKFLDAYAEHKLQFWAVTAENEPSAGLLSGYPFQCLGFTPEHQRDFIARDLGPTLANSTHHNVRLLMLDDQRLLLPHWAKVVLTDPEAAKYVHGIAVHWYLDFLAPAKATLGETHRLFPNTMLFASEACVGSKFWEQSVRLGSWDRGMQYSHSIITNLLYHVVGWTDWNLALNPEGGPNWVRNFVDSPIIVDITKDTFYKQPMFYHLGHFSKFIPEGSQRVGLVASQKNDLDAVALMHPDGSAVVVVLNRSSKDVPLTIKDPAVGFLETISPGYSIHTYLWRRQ
Description: Inhibition of human placental beta-glucocerebrosidase at 1000 uM by spectrophotometry.

The subject of test [13] is maltase-glucoamylase (Rattus norvegicus). The test can be described thus: Inhibition of rat intestinal maltase at 1000 uM by spectrophotometry.
In test [14] the target is T5, Beta-galactosidase (Bos taurus) (UniProt Q58D55).
T5 sequence (whole entry): T1 sequence (Q58D55 whole entry)
Description: Inhibition of bovine liver beta-galactosidase at 1000 uM by spectrophotometry.

Test [15] concerns the target T6, Beta-mannosidase (Rattus norvegicus) (UniProt Q4FZV0).
T6 sequence (whole entry): T2 sequence (Q4FZV0 whole entry)
The test can be described thus: Inhibition of rat epididymis beta-mannosidase at 1000 uM by spectrophotometry.

Test [16] relates to Oryza sativa. The test can be described thus: Inhibition of rice alpha-glucosidase at 1000 uM by spectrophotometry.
Test [17] relates to Saccharomyces cerevisiae. Description: Inhibition of yeast alpha-glucosidase at 1000 uM by spectrophotometry.
For test [18], the system named is Prunus dulcis. Description: Inhibition of almond beta-glucosidase at 1000 uM by spectrophotometry.

Structures are written as SMILES.

These results are taken from ChEMBL document CHEMBL1151206, “Glycosidase-inhibiting pyrrolidines and pyrrolizidines with a long side chain in Scilla peruviana” (J Nat Prod, 2004).

Chain of Alpha-galactosidase (Coffea arabica) (Q42656 16-378 limits assumed): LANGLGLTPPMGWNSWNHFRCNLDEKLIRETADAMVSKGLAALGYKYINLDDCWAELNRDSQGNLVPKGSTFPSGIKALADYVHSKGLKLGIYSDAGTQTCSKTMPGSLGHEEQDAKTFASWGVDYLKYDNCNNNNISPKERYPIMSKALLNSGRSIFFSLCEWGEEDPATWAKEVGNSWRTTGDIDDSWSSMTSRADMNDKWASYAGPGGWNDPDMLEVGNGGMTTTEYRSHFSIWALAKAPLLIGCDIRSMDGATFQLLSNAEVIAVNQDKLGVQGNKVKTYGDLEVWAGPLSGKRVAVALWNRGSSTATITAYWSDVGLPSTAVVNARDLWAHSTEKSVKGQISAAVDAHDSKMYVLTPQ

The IC50 is the midpoint of a concentration-inhibition curve. For the compound `OC[C@H]1N[C@H]([C@H](O)CCCC[C@@H]2CCC[C@]3(CCCO3)O2)[C@@H](O)[C@@H]1O`, the IC50 in test [1] came to 0.01 µM.

Consider `OC[C@H]1N[C@H](C(O)CCC[C@@H]2CCC[C@]3(CCCCO3)O2)[C@@H](O)[C@@H]1O` (stereo partly drawn), for which the IC50 in test [1] was found to be 0.01 µM.

For `O=C(CCCCCCC[C@@H](O)[C@H]1N[C@H](CO)[C@@H](O)[C@@H]1O)CCCCO[C@@H]1O[C@H](CO)[C@@H](O)[C@H](O)[C@H]1O`, in test [1], the IC50 was 0.01 µM.

A word on the inhibition: it is the share of the control response that was lost under treatment. Read a high inhibition as a strong effect. As for `CC(O)[C@@H](O)[C@H]1N[C@H](CO)[C@@H](O)[C@@H]1O` (stereo partly drawn), the inhibition in test [2], in [3], in test [4], in [9], in test [11] and in test [12] was less than 50% in each case. The compound further returned an inhibition in test [13] of less than 50%. The IC50 in test [5] is 650 µM; in [6], 630 µM; in test [7], 20 µM; in test [1], 120 µM; in [8] it was 130 µM; in [10], 150 µM.

In turn, `O=C(CCCCCCCC[C@@H](O)[C@H]1N[C@H](CO)[C@@H](O)[C@@H]1O)CCCO[C@@H]1O[C@H](CO)[C@@H](O)[C@H](O)[C@H]1O` registered an IC50 in test [1] of 0.01 µM.

For the compound `OC[C@@H](O)[C@H]1N[C@H](CO)[C@@H](O)[C@@H]1O`, the IC50 in test [7] came out at 3.2 µM; in [8], 4.4 µM.

With `CC(O)CC[C@@H]1CC[C@@H]2[C@@H](O)[C@H](O)[C@@H](CO)N12` (stereo partly drawn), the inhibition in [2], in test [14], in test [3], in test [15], in test [4] and in test [16] was less than 50% in each case. The inhibition in [17], in test [9], in test [11], in test [12] and in test [13] was less than 50% in each case. Also, the IC50 came to 136 µM in test [7] and 49 µM in [1].

In [1], `O=C(CCCCO)CCCCCCC[C@@H](O)[C@H]1N[C@H](CO)[C@@H](O)[C@@H]1O` showed an IC50 of 0.01 µM.

For `OC[C@@H]1[C@@H](O)[C@H](O)[C@H]2[C@H](O)CCN21`, in test [6], 95 µM corresponded to half-maximal inhibition (IC50).

For the compound `CC(O)C[C@H]1N[C@H](CO)[C@@H](O)[C@@H]1O` (stereo partly drawn), the inhibition in [2], in [3], in [4], in [9], in test [11] and in test [18] was less than 50% in each case. The compound also registered an inhibition in test [12] of less than 50%. Moreover, the half-inhibitory concentration (IC50) turned out to be 210 µM in test [5]; 100 µM in test [6]; 700 µM in test [7]; 260 µM in test [8]; 610 µM in test [10].

Consider `OCC(O)CC(O)[C@@H]1CC[C@@H]2[C@H](O)[C@H](O)[C@@H](CO)N21` (stereo partly drawn), for which the inhibition in [2], in test [3], in test [15], in [4], in [9] and in [11] was less than 50% each time. The inhibition in test [12] and in test [13] was less than 50% each time. Also, the IC50 in test [5] turned out to be 390 µM; in test [6], 650 µM; in [7], 11.4 µM; in [1], 25.4 µM; in test [8], 920 µM.

In test [1], `O=C(CCCO)CCCCCCCC[C@@H](O)[C@H]1N[C@H](CO)[C@@H](O)[C@@H]1O` showed an IC50 of 0.01 µM.

As to `CC(O)CC[C@@H]1C[C@@H](O)[C@@H]2[C@@H](O)[C@H](O)[C@@H](CO)N12` (stereo partly drawn), the inhibition in [2], in test [3], in test [15], in [4], in [16] and in [9] was less than 50% in each case. For the same compound, the inhibition in test [11], in test [18], in test [12] and in test [13] was less than 50% in each case. The figures for the IC50 in [6], in test [7] and in [8] were 6.6 µM, 200 µM and 320 µM, respectively.
